Legend:
[1] = test system: HT-29; experiment: Cell proliferation assay; format: cell-based; conditions: Homo sapiens, HT-29, 72 h
Outline: (§1)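 Adherent solid-tumour cells were seeded at 5,000 cells/well and allowed to attach for 16–24 h at 37°C, 5% CO2. They were exposed to the test compound at 0.0005–10 μM (3-fold serial dilutions) for 72 h. Alamar Blue was added (1X final) for 1–3 h and fluorescence read at 540 nm excitation, 590 nm emission. IC50 came from a sigmoidal variable-slope fit.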

[2] = test system: A375; experiment: Cell proliferation assay; format: cell-based; conditions: Homo sapiens, A-375, 72 h
Outline: as §1

[3] = test system: T24; experiment: Cell proliferation assay; format: cell-based; conditions: Homo sapiens, T-24, 72 h
[4] = test system: NCI-H2122; experiment: Cell proliferation assay; format: cell-based; conditions: Homo sapiens, NCI-H2122, 72 h
[5] = test system: LoVo; experiment: Cell proliferation assay; format: cell-based; conditions: Homo sapiens, 72 h
[6] = test system: HCT116; experiment: Cell proliferation assay; format: cell-based; conditions: Homo sapiens, HCT-116, 72 h
[7] = test system: SK-MEL-2; experiment: Cell proliferation assay; format: cell-based; conditions: Homo sapiens, SK-MEL-2, 72 h
[8] = test system: Hep G2; experiment: Cell proliferation assay; format: cell-based; conditions: Homo sapiens, HepG2, 72 h
[9] = test system: A2780; experiment: Cell proliferation assay; format: cell-based; conditions: Homo sapiens, A2780, 72 h
Outline: as §1

[10] = test system: PC-3; experiment: Cell proliferation assay; format: cell-based; conditions: Homo sapiens, PC-3, 72 h
Outline: as §1

[11] = test system: MCF7; experiment: Cell proliferation assay; format: cell-based; conditions: Homo sapiens, MCF7, 72 h
Outline: as §1

[12] = test system: EB1; experiment: Cell viability MTS assay; format: cell-based; conditions: Homo sapiens, EB1, read-out: IC50 mean values
Outline: (§2)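 Lymphoma suspension lines were grown in RPMI 1640 with 10–20% heat-inactivated FBS, 1% L-glutamine and penicillin-streptomycin at 37°C, 5% CO2. Cells were plated at 25,000/100 μL (96-well) or 250,000/mL (24-well) with DMSO 0.1% vehicle or rising compound concentrations for 24–72 h. MTS reagent was added at 1:5 and absorbance read at 490 nm. IC50 was taken from three independent experiments (mean ± SD).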

[13] = test system: Daudi; experiment: Cell viability MTS assay; format: cell-based; conditions: Homo sapiens, read-out: IC50 mean values
Outline: as §2

[14] = test system: L-428; experiment: Cell viability MTS assay; format: cell-based; conditions: Homo sapiens, L-428, read-out: IC50 mean values
Outline: as §2

[15] = test system: SUP-M2; experiment: Cell viability MTS assay; format: cell-based; conditions: Homo sapiens, SUP-M2, read-out: IC50 mean values
Outline: as §2

[16] = test system: REC-1; experiment: Cell viability MTS assay; format: cell-based; conditions: Homo sapiens, Rec1, read-out: IC50 mean values
Outline: as §2

[17] = test system: JVM-2; experiment: Cell viability MTS assay; format: cell-based; conditions: Homo sapiens, JVM-2, read-out: IC50 mean values
Outline: as §2

[18] = test system: KARPAS-299; experiment: Cell viability MTS assay; format: cell-based; conditions: Homo sapiens, KARPAS-299, read-out: IC50 mean values
Outline: as §2

[19] = test system: TMD8; experiment: Cell viability MTS assay; format: cell-based; conditions: Homo sapiens, TMD8, read-out: IC50 mean values
Outline: as §2

[20] = test system: U-2932; experiment: Cell viability MTS assay; format: cell-based; conditions: Homo sapiens, U2932, read-out: IC50 mean values
Outline: as §2

[21] = test system: DB; experiment: Cell viability MTS assay; format: cell-based; conditions: Homo sapiens, read-out: IC50 mean values
Outline: as §2

[22] = test system: SU-DHL-10; experiment: Cell viability MTS assay; format: cell-based; conditions: Homo sapiens, SU-DHL10, read-out: IC50 mean values
Outline: as §2

[23] = test system: Ri-1; experiment: Cell viability MTS assay; format: cell-based; conditions: Homo sapiens, Ri-1, read-out: IC50 mean values
Outline: as §2

[24] = test system: OCI-Ly10; experiment: Cell viability MTS assay; format: cell-based; conditions: Homo sapiens, OCI-Ly10, read-out: IC50 mean values
Outline: as §2

[25] = test system: JeKo-1; experiment: Cell viability MTS assay; format: cell-based; conditions: Homo sapiens, JeKo-1, read-out: IC50 mean values
Outline: as §2

[26] = test system: SU-DHL-6; experiment: Cell viability MTS assay; format: cell-based; conditions: Homo sapiens, SU-DHL-6, read-out: IC50 mean values
Outline: as §2

[27] = test system: OCI-Ly19; experiment: Cell viability MTS assay; format: cell-based; conditions: Homo sapiens, OCI-LY19, read-out: IC50 mean values
Outline: as §2

[28] = test system: MINO; experiment: Cell viability MTS assay; format: cell-based; conditions: Homo sapiens, read-out: IC50 mean values
Outline: as §2

[29] = test system: NU-DHL-1; experiment: Cell viability MTS assay; format: cell-based; conditions: Homo sapiens, NU-DHL-1, read-out: IC50 mean values
Outline: as §2

[30] = test system: MSK1 and RSK1 phosphorylation in JeKo-1 and A375 cell lines; experiment: Time-dependent western blot of ERK1/2 targets; format: cell-based, human
Outline: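 JeKo-1 and A375 cells were treated with compound over a time course and lysed in Cell Signaling lysis buffer. Samples of 30 μg protein were denatured at 95°C for 5 min in Laemmli buffer with DTT and run on 4–15% or 4–12% gels. After transfer to PVDF or nitrocellulose, blots took primary antibody overnight in 5% BSA/PBS and IRDye or HRP secondary for 1 h at room temperature. Phospho-MSK1 and phospho-RSK1 were imaged.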

[31] = test system: HCT116, Panc-1, MIA PaCa-2 and SK-N-AS xenografts; experiment: Human tumor xenograft mouse models; format: in vivo; conditions: all four models
Outline: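 Female athymic nude or NSG mice, randomised at 10 per group, received subcutaneous cell-line implants. At about 100 mm3, animals were dosed orally with vehicle or compound at set doses and schedules (QD or BID); salt forms were used, free base for HCT116. Tumour volume, (L×W×H)/2, and body weight were measured twice weekly. Data are mean ± SEM, n > 8 per group.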

[32] = test system: advanced solid tumors harboring BRAF and KRAS, HRAS, and NRAS mutations; conditions: phase I, early results, cited from earlier work

SMILES: Cc1cnc(NC2CCOCC2)nc1-n1cnc(C(=O)NC(CN)c2cc(F)cc(Cl)c2)c1 (stereo not shown) [ASN007, N-(2-amino-1-(3-chloro-5-fluorophenyl)ethyl)-1-(5-methyl-2-((tetrahydro-2H-pyran-4-yl)amino)pyrimidin-4-yl)-1H-imidazole-4-carboxamide]
- IC50 [1]: 20 nM
- IC50 [2]: 7 nM
- IC50 [3]: 653 nM
- IC50 [4]: 15 nM
- IC50 [5]: 5 nM
- IC50 [6]: 26 nM
- IC50 [7]: 3 nM
- IC50 [8]: 58 nM
- IC50 [9]: 8 nM
- IC50 [10]: > 10000 nM
- IC50 [11]: > 10000 nM
- IC50 [12]: > 10000 nM
- IC50 [13]: > 10000 nM
- IC50 [14]: > 10000 nM
- IC50 [15]: > 10000 nM
- IC50 [16]: 7600 nM
- IC50 [17]: 5700 nM
- IC50 [18]: 4100 nM
- IC50 [19]: 3000 nM
- IC50 [20]: 2300 nM
- IC50 [21]: 1700 nM
- IC50 [22]: 1700 nM
- IC50 [23]: 1600 nM
- IC50 [24]: 1500 nM
- IC50 [25]: 1400 nM
- IC50 [26]: 1200 nM
- IC50 [27]: 400 nM
- IC50 [28]: 200 nM
- IC50 [29]: 100 nM
- duration of inhibition of ERK1/2 targets MSK1 and RSK1 [30]: at least 72 h
- body weight [31]: without body weight loss
- antitumor efficacy ([31]; oral, besylate or mandelate salt, freebase for HCT116): strong antitumor efficacy
- duration of clinical activity ([32]; lasting up): > 12 months
- tolerability [32]: well tolerated
